Measurements: ChEMBL document CHEMBL3352255, “Tailor-made fluorescent trilobolide to study its biological relevance” (J Med Chem, 2014)
Activity calls are given as the source filed them. No cut-off for these calls is given here.

Tests used:
[1] = Cytotoxicity against human PC3 cells after 24 hrs by WST-1 assay; type: functional, cell-based; conditions: PC-3, 24 h
Outline: (§1)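 Dark cytotoxicity (no light exposure) by WST-1 tetrazolium-to-formazan conversion reflecting metabolic activity; compounds tested at concentrations up to 50 μM for 24, 48 or 72 h; IC50 taken as concentration giving 50% inhibition of cell viability.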

MCF7 [2] = experiment: Cytotoxicity against human MCF7 cells after 48 hrs by WST-1 assay; type: functional, cell-based; conditions: MCF7, 48 h; outline: as §1
[3] = Cytotoxicity against human PC3 cells after 72 hrs by WST-1 assay; type: functional, cell-based; conditions: PC-3, 72 h; outline: as §1
[4] = Cytotoxicity against human MIAPaCa2 cells after 72 hrs by WST-1 assay; type: functional, cell-based; conditions: MIA PaCa-2, 72 h; outline: as §1
[5] = Cytotoxicity against human PC3 cells after 48 hrs by WST-1 assay; type: functional, cell-based; conditions: PC-3, 48 h; outline: as §1
MCF7 [6] = experiment: Cytotoxicity against human MCF7 cells after 24 hrs by WST-1 assay; type: functional, cell-based; conditions: MCF7, 24 h; outline: as §1
[7] = Cytotoxicity against rat peritoneal cells assessed as reduction in cell viability at 40 uM after 24 hrs by WST-1 assay
Rattus norvegicus = species: Rattus norvegicus; experiment: Induction of LPS-induced NO production in rat peritoneal cells after 24 hrs using DAR-2 probe by fluorescence assay; type: functional, cell-based
[8] = Cellular uptake in human MIAPaCa2 cells at 5 uM after 24 hrs by fluorescence microscopy; type: ADME, cell-based; conditions: mia paca-2, 24 h
Outline: (§2)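 Live-cell fluorescence microscopy of Bodipy-labelled conjugates (green emission), 5 μM, uptake followed at 10, 20, 40 min and 1, 3, 5, 24 h. Cells stained with Bodipy dye alone served as control for dye-driven localization.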

LNCaP [9] = experiment: Cytotoxicity against human LNCAP cells after 24 hrs by WST-1 assay; type: functional, cell-based; outline: as §1
HT-29 [10] = experiment: Cytotoxicity against human HT-29 cells after 72 hrs by WST-1 assay; type: functional, cell-based; conditions: HT-29, 72 h; outline: as §1
A549 = experiment: Cellular uptake in human A549 cells at 5 uM after 24 hrs by fluorescence microscopy; type: ADME, cell-based; conditions: a549, 24 h; outline: as §2
[11] = Cytotoxicity against rat peritoneal cells assessed as reduction in cell viability at 40 uM after 24 hrs by WST-1 assay; type: cell-based
HT-29 [12] = experiment: Cytotoxicity against human HT-29 cells after 24 hrs by WST-1 assay; type: functional, cell-based; conditions: HT-29, 24 h; outline: as §1
C2C12 [13] = experiment: Cytotoxicity against mouse C2C12 cells after 72 hrs by WST-1 assay; type: functional, cell-based; conditions: C2C12, 72 h; outline: as §1
U2OS [14] = experiment: Cellular uptake in human U2OS cells at 5 uM after 24 hrs by fluorescence microscopy; type: ADME, cell-based; outline: as §2
[15] = Cytotoxicity against human MIAPaCa2 cells after 48 hrs by WST-1 assay; type: functional, cell-based; conditions: MIA PaCa-2, 48 h; outline: as §1
LNCaP [16] = experiment: Cytotoxicity against human LNCAP cells after 48 hrs by WST-1 assay; type: functional, cell-based; outline: as §1
C2C12 [17] = experiment: Cytotoxicity against mouse C2C12 cells after 48 hrs by WST-1 assay; type: functional, cell-based; conditions: C2C12, 48 h; outline: as §1
C2C12 [18] = experiment: Cellular uptake in mouse C2C12 cells at 5 uM after 24 hrs by fluorescence microscopy; type: ADME, cell-based; conditions: c2c12, 24 h; outline: as §2
[19] = Cellular uptake in human PC3 cells at 5 uM after 24 hrs by fluorescence microscopy; type: ADME, cell-based; conditions: pc-3, 24 h; outline: as §2
LNCaP [20] = experiment: Cellular uptake in human LNCAP cells at 5 uM after 24 hrs by fluorescence microscopy; type: ADME, cell-based; outline: as §2
U2OS [21] = experiment: Cytotoxicity against human U2OS cells after 72 hrs by WST-1 assay; type: functional, cell-based; outline: as §1
HeLa = experiment: Cellular uptake in human HeLa cells at 5 uM after 24 hrs by fluorescence microscopy; type: ADME, cell-based; outline: as §2
[22] = Cellular uptake in HEK293T cells at 5 uM after 24 hrs by fluorescence microscopy; type: ADME, cell-based; conditions: human, hek-293t; outline: as §2
MCF7 [23] = experiment: Cellular uptake in human MCF7 cells at 5 uM after 24 hrs by fluorescence microscopy; type: ADME, cell-based; conditions: mcf7, 24 h
U2OS [24] = experiment: Cytotoxicity against human U2OS cells after 24 hrs by WST-1 assay; type: functional, cell-based; outline: as §1
U2OS [25] = experiment: Cytotoxicity against human U2OS cells after 48 hrs by WST-1 assay; type: functional, cell-based; outline: as §1
[26] = Cytotoxicity against human MIAPaCa2 cells after 24 hrs by WST-1 assay; type: functional, cell-based; conditions: MIA PaCa-2, 24 h; outline: as §1
LNCaP [27] = experiment: Cytotoxicity against human LNCAP cells after 72 hrs by WST-1 assay; type: functional, cell-based; outline: as §1
MCF7 [28] = experiment: Cytotoxicity against human MCF7 cells after 72 hrs by WST-1 assay; type: functional, cell-based; conditions: MCF7, 72 h; outline: as §1
C2C12 [29] = experiment: Cytotoxicity against mouse C2C12 cells after 24 hrs by WST-1 assay; type: functional, cell-based; conditions: C2C12, 24 h; outline: as §1
HT-29 [30] = experiment: Cytotoxicity against human HT-29 cells after 48 hrs by WST-1 assay; type: functional, cell-based; conditions: HT-29, 48 h; outline: as §1
[31] = Cellular uptake in Endoplasmic reticulum of human U2OS cells at 1 uM after 1 hr by fluorescence microscopy; type: ADME, cell-based
Outline: (§3)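 Live-cell fluorescence microscopy of cells exposed to Bodipy-labelled conjugates at 1 μM for 1 h. ER was co-stained with ER-Tracker Blue-White DPX (100 nM, 20 min) to check colocalisation. A Bodipy dye-only stain served as control.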

[32] = Cytotoxicity against rat peritoneal cells assessed as reduction in cell viability at 10 uM after 24 hrs by WST-1 assay; type: cell-based
[33] = Cellular uptake in Endoplasmic reticulum of human HeLa cells at 1 uM after 1 hr by fluorescence microscopy; type: ADME, cell-based; outline: as §3
MCF7 [34] = experiment: Induction of LPS-induced NO production in human MCF7 cells at 40 uM after 24 hrs using DAR-2 probe by fluorescence assay; type: functional, cell-based
Outline: (§4)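 NO in living cells (PC-3, LNCaP, MCF-7, U-2 OS) was imaged by fluorescence microscopy with the NO-specific red-emitting probe DAR-2 after compound stimulation.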

LNCaP [35] = experiment: Induction of LPS-induced NO production in human LNCAP cells at 40 uM after 24 hrs using DAR-2 probe by fluorescence assay; type: functional, cell-based; outline: as §4
[36] = Cellular uptake in Endoplasmic reticulum of human PC3 cells at 1 uM after 1 hr by fluorescence microscopy; type: ADME, cell-based; conditions: pc-3, 1 h; outline: as §3
U2OS [37] = experiment: Induction of LPS-induced NO production in human U2OS cells at 40 uM after 24 hrs using DAR-2 probe by fluorescence assay; type: functional, cell-based; outline: as §4
[38] = Cellular uptake in Endoplasmic reticulum of human LNCAP cells at 1 uM after 1 hr by fluorescence microscopy; type: ADME, cell-based; outline: as §3
PC-3 = experiment: Induction of LPS-induced NO production in human PC3 cells at 40 uM after 24 hrs using DAR-2 probe by fluorescence assay; type: functional, cell-based; outline: as §4

| SMILES | IC50 [1] [µM] | IC50 (MCF7 [2]) [µM] | IC50 [3] [µM] | IC50 [4] [µM] | IC50 [5] [µM] | IC50 (MCF7 [6]) [µM] | IC50 (LNCaP [9]) [µM] | IC50 (HT-29 [10]) [µM] | IC50 (HT-29 [12]) [µM] | IC50 (C2C12 [13]) [µM] | IC50 [15] [µM] | IC50 (LNCaP [16]) [µM] | IC50 (C2C12 [17]) [µM] | IC50 (U2OS [21]) [µM] | IC50 (U2OS [24]) [µM] | IC50 (U2OS [25]) [µM] | IC50 [26] [µM] | IC50 (LNCaP [27]) [µM] | IC50 (MCF7 [28]) [µM] | IC50 (C2C12 [29]) [µM] | other results |
| --- | --- | --- | --- | --- | --- | --- | --- | --- | --- | --- | --- | --- | --- | --- | --- | --- | --- | --- | --- | --- | --- |
| C/C=C(/C)C(=O)O[C@@H]1C[C@H]2C(=C1C)[C@@H]1OC(=O)[C@@](C)(O)[C@@]1(O)[C@@H](OC(=O)CCOCCOCCOCCOCCn1cc(COCCOCCOCCOCCNC(=O)CCOCCOCCOCCOCCn3cc(COc4ccc(C5=C6C=CC=[N+]6[B-](F)(F)n6cccc65)cc4)nn3)nn1)C[C@]2(C)OC(C)=O | > 50 | > 50 | > 50 | > 50 | > 50 | > 50 | > 50 | > 50 | > 50 | > 50 | > 50 | > 50 | > 50 | > 50 | > 50 | > 50 | > 50 | > 50 | > 50 | > 50 | Activity [7]: Non-toxic; Activity (Rattus norvegicus): Dose-dependent effect; Drug uptake [8]: Not Active; Drug uptake (A549): Not Active; Activity [11]: Non-toxic; Drug uptake (U2OS [14]): Not Active; Drug uptake (C2C12 [18]): Not Active; Drug uptake [19]: Not Active; Drug uptake (LNCaP [20]): Not Active; Drug uptake (HeLa): Not Active; Drug uptake [22]: Not Active; Drug uptake (MCF7 [23]): Not Active; IC50 (HT-29 [30]): > 50 µM |
| C/C=C(/C)C(=O)O[C@@H]1C[C@H]2C(=C1C)[C@@H]1OC(=O)[C@@](C)(O)[C@@]1(O)[C@@H](OC(=O)Cn1cc(COc3ccc(C4=C5C=CC=[N+]5[B-](F)(F)n5cccc54)cc3)nn1)C[C@]2(C)OC(C)=O | 2.2 | > 50 | 3.2 | > 50 | 2.9 | > 50 | > 50 | > 50 | > 50 | > 50 | > 50 | 3.5 | > 50 | > 50 | > 50 | > 50 | > 50 | > 50 | > 50 | > 50 | Activity [7]: Non-toxic; Activity (Rattus norvegicus): Dose-dependent effect; Drug uptake [8]: Not Active; Drug uptake (A549): Not Active; Activity [11]: Non-toxic; Drug uptake (U2OS [14]): Not Active; Drug uptake (C2C12 [18]): Not Active; Drug uptake [19]: Not Active; Drug uptake (LNCaP [20]): Not Active; Drug uptake (HeLa): Not Active; Drug uptake [22]: Not Active; Drug uptake (MCF7 [23]): Not Active; IC50 (HT-29 [30]): > 50 µM |
| C/C=C(/C)C(=O)O[C@@H]1C[C@H]2C(=C1C)[C@@H]1OC(=O)[C@@](C)(O)[C@@]1(O)[C@@H](OC(=O)[C@@H](C)CC)C[C@]2(C)OC(C)=O | 9.6 | 2.5 | 0.5 | 1.5 | 1.3 | 0.2 | 3.4 | 9.5 | 41.4 | 0.3 | 6 | 0.5 | 1 | 0.7 | 12.5 | 0.2 | 17.4 | 0.4 | 2.1 | 4 | Drug uptake [31]: Active; Activity [32]: 65%; Drug uptake [33]: Active; Activity (MCF7 [34]): Active; Activity (LNCaP [35]): Active; Drug uptake [36]: Active; Activity (U2OS [37]): Active; Drug uptake [38]: Active; Activity (PC-3): Active; IC50 (HT-29 [30]): 9.8 µM |
